Hits are enriched below; roughly 2.5% of the tested compounds scored in any of these assays.
FN deposit inh = fibronectin deposition inhibition | AH1F fibroblasts, Alexa488-fibronectin deposition fluorescence, overnight | inhibition, % at 12.6 µM | 0.086% of 350,000 active;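 active means mean inhibition across replicates of 30% or more, regardless of how many single replicates reach that level; inconclusive means mean under 30% yet at least half of replicates reach 30%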;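 further: positive control wells lacked labelled fibronectin entirely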
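Measured by – fluorescence 485/525 nm · System – AH1F fibroblast monolayer, labelled fibronectin deposition · Amount – 10000 cells per well · Buffer or medium – serum-reduced DMEM (2% serum) · Doses – single dose, pinned · Also added – fluorescent fibronectin at 24 nM final · Schedule – 1 h cell attachment, overnight exposure to compound and label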
Glyco luc inh = blocks N-linked glycosylation in D54 reporter cells | D54 ERlucT glycosylation luciferase reporter, 24 h; percent of 100 nM tunicamycin response | 0.23% of 360,000 active | reporter increase, % at 12.5 µM;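 active means mean luciferase reporter signal, scaled so untreated is 0 and the glycosylation-blocking control 100, at or above a set limit in every replicate; inconclusive means mean reaches the limit but not every replicate does; inactive means mean below the limit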;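 further: luciferase carries N-glycosylation sites so blocking glycosylation raises the light; 0% = median of neutral control wells and 100% = median of 100 nM tunicamycin wells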
HIV Env fusion = inhibitors of HIV Env-mediated cell fusion; HeLa-JRFL Env/CEM21 cell fusion, luciferase; inhibition, % at 12.3 µM; 1.1% of 360,000 active; AID 651610;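 active means mean replicate inhibition score of at least 50 and every replicate individually at or above 50; inconclusive means only one of the two criteria met; inactive means mean below 50 and not all replicates reaching 50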;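 further: 0% = plate neutral controls and 100% = maraviroc near 300 nM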
MLL AF4-AF9 inh = MLL-AF4/AF9 protein interaction inhibition; P42568; AlphaScreen, biotin-AF4 peptide binding to FLAG-AF9; inhibition, % at 10 µM; 0.47% of 350,000 active; AID 651704;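 active means every replicate reaching a set inhibition limit, whatever the replicate mean, cut at about 25% in these data; inconclusive means mean inhibition reaches that limit but some replicates miss it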;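 further: 0% = plate neutral control median and 100% = total signal loss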
Target sequence (P42568 whole entry, looked up): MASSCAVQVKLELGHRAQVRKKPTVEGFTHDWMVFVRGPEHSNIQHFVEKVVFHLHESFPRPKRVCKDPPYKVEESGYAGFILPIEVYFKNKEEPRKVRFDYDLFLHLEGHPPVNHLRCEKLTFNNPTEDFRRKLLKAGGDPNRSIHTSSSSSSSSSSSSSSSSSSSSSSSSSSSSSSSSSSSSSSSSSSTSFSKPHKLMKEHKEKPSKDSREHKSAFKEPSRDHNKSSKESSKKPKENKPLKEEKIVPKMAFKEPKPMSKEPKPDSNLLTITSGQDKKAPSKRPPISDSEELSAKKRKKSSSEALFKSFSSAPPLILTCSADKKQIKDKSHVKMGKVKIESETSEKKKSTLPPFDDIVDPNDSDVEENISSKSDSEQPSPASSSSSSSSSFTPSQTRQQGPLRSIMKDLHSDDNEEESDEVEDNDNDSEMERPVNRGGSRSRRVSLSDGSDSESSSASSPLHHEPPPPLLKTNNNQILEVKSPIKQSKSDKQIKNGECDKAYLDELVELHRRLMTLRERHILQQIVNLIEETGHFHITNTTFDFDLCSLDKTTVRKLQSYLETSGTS
EWS-Fli block = inhibitors of EWS/Fli oncoprotein transcriptional activity; A673 NR0B1-luciferase reporter, viability-normalised; inhibition, % at 12.6 µM; 0.67% of 350,000 active;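 active means mean inhibition of at least 50% after viability correction, with every replicate also passing that limit; inconclusive means mean reaches 50% but only one of two replicates passes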;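 further: firefly luciferase signal divided by Alamar Blue viability fluorescence both relative to DMSO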
PAX8 inh HTS = PAX8 transcriptional activity inhibition. RMG-I TPO-luciferase reporter, SteadyGlo, 24 h. inhibition, % at 12.6 µM. 1.2% of 360,000 active;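 active means mean replicate inhibition at least 60% with every replicate also reaching 60%; inconclusive means only one of the two criteria is met; inactive means mean below 60% and not all replicates reaching 60%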;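 further: luciferase light reporting Pax8 driven TPO promoter activity; plate controls were median of neutral control wells for no effect and mitoxantrone controls for full effect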
* marks the source's active call; other numbers are inactive results; ? = inconclusive; · = not tested or not shown; [ ] = dose if it differs, or a comment.

SMILES | FN deposit inh | Glyco luc inh | HIV Env fusion | MLL AF4-AF9 inh | EWS-Fli block | PAX8 inh HTS
C[C@@H]1CCCCO[C@@H](CN(C)C(=O)C2CCCCC2)[C@H](C)CN([C@@H](C)CO)C(=O)c2cc(NC(=O)Nc3ccc(C(F)(F)F)cc3)ccc2O1 | · | · | 30[16.7 µM] | -2 | 0 | ·
Cc1ccc2c(c1)[C@H]1[C@H](CO2)[C@H](c2ccccc2)[C@]2(C)C(=O)Nc3ccc(Cl)cc3C(=O)N12 | 6 | 13 | 21 | 4 | 8 | 13
CN1C(=O)c2cc(NS(=O)(=O)c3ccc(F)cc3)ccc2OC[C@H]2O[C@H](CC(=O)O)CC[C@H]21 | -9 | · | 7[16.7 µM] | 0 | -3 | -1
C[C@H](NC(=O)C[C@@H]1CC[C@H](NC(=O)Cc2ccccn2)[C@@H](CO)O1)c1ccccc1 | 4 | · | 4[16.7 µM] | 0 | 4 | 28
OCC1OC(n2cnc3c(NCc4ccccc4O)ncnc32)C(O)C1O (stereo not drawn) | 17 | -7 | 39 | 2 | -3 | 109*
CCc1nc(N2[C@@H](C#N)[C@H](c3ccccc3-c3ccccc3F)[C@@H]2CO)sc1C | -7 | · | · | -2 | 58* | -15
COc1ccc(CC(N)c2csc(NC(=O)Nc3cc(OC)ccc3OC)n2)cc1 (stereo not drawn) | -8 | -4 | -12 | 31* | 1 | -8
Cc1ccc(C(C(=O)NC(C)(C)C)N(Cc2cccs2)C(=O)c2csnn2)cc1 (stereo not drawn) | · | -1 | 79* | · | · | ·
CN1c2ccccc2N(C)C1c1ccc2c(c1)OCO2 | · | 2 | 63* | · | · | ·
CSc1nc2nccc(-c3ccc(Cl)cc3)n2n1 | · | 3 | · | · | · | ·
COc1cc(Cn2c3ccc(NC(=O)NCc4ccc(F)cc4)cc3c(=O)n2C)ccc1F | 6 | 13 | -17 | -4 | 51* | 36
CCCCCCC(=O)O | · | -1 | · | 0 | -5 | ·
O=C(c1ccccc1)N1Cc2ccccc2C[C@]2(N=C(c3ccc(OCCCO)cc3)O[C@@H]2c2ccccc2)C1=O | · | · | -4[16.7 µM] | 2 | -4 | 68*
CC(=O)N1CC[C@@H]2[C@@H](CO)Nc3ccc(C#Cc4ccccc4F)cc3[C@@H]21 | 6 | · | · | 6 | -2 | 10
COc1cccc(NC(=O)COc2ncnc3sc(C)c(C)c23)c1 | · | 0 | · | · | · | ·
O=C(C[C@H]1CC[C@H]2[C@@H](COC[C@@H](O)CN2Cc2ccc3c(c2)OCO3)O1)Nc1ccc(-c2ccccc2)cc1 | -15 | · | ? | · | 17 | 87*
CCOC(=O)Nc1c2ccccc2nc2ccccc12 | -1 | 34* | 4 | 7 | -24 | -11
C=CCCN(C(CC(C)C)C(=O)OC)S(=O)(=O)c1ccccc1Br (stereo not drawn) | 2 | -5 | 22 | 0 | -2 | 3
C[C@@H]1CCCCO[C@H](CN(C)S(=O)(=O)c2ccc(Cl)cc2)[C@@H](C)CN([C@@H](C)CO)C(=O)c2cc(N(C)C)ccc2O1 | · | · | -15[16.7 µM] | · | -8 | 26
Cc1noc(C)c1S(=O)(=O)N(C)C[C@H]1OCCCC[C@H](C)Oc2ccc(NS(=O)(=O)c3ccc(Cl)cc3)cc2C(=O)N([C@H](C)CO)C[C@@H]1C | · | · | 11[16.7 µM] | 0 | 4 | 70*
COc1ccc(NC(=O)N(C)C[C@@H]2Oc3cc(C#CCC(C)C)ccc3S(=O)(=O)N([C@@H](C)CO)C[C@@H]2C)cc1 | · | · | · | 6 | 2 | 65*
Cc1noc(C)c1NC(=O)Nc1ccc2c(c1)CC(=O)N([C@@H](C)CO)C[C@@H](C)[C@@H](CN(C)S(=O)(=O)c1ccc(Cl)cc1)O2 | · | · | -24[16.7 µM] | 3 | 6 | 9
COc1ccc(CN(C)C[C@@H]2Oc3ccc(NC(=O)CCC(F)(F)F)cc3C(=O)N([C@@H](C)CO)C[C@@H]2C)cc1 | · | · | · | -1 | -6 | 3
O=C(c1ccc2c(c1)OCO2)N(Cc1ccco1)C1(C(=O)NC2CCCCC2)CCCCC1 | -6 | -3 | 88* | · | · | -1
Cc1cccc2sc(NNC(=O)c3cc(-c4cccs4)nc4ccccc34)nc12 | -3 | -3 | 85* | -2 | 15 | 52
SMILES | FN deposit inh | Glyco luc inh | HIV Env fusion | MLL AF4-AF9 inh | EWS-Fli block | PAX8 inh HTS
O=[N+]([O-])c1ccc(N=Nc2ccc(O)cc2O)cc1 | -2 | -2 | 7 | · | · | 81*
Oc1c(C(Nc2nccs2)c2ccc(C(F)(F)F)cc2)ccc2cccnc12 (stereo not drawn) | 13 | -11 | -73 | -29 | ? | 85*
COc1ccc(-c2coc3c(C(=O)NCc4ccc(C(F)(F)F)cc4)cccc23)c(C)c1 | -8 | -4 | 67* | -2 | 12 | 1
NC(Cc1ccc(C(F)(F)F)cc1)c1csc(Nc2cc(Oc3ccccc3)ncn2)n1 (stereo not drawn) | -6 | -8 | -3 | 2 | 44 | -10
COc1ccc(CNC(=O)C2CCN(S(=O)(=O)N3CCCCC3)CC2)cc1 | 7 | 0 | -1 | -1 | · | 1
Cc1ccc(-c2noc(CCCC(=O)Nc3cccnc3)n2)cc1 | -11 | 0 | 64* | · | · | -21
CCCN1CCc2[nH]c(=S)[nH]c(=O)c2C1 | -3 | 0 | · | 12 | -10 | 72*
CC1CC(Nc2ccccc2)c2ccccc2N1C(=O)c1cccnc1 (stereo not drawn) | 5 | 2 | 20 | · | · | ·
COc1cc(-c2onc3ccc(Br)cc23)cc(OC)c1OC | · | 11 | -2 | ? | 56* | 26
Cc1nnc(SCC(=O)Nc2c(Cl)cccc2Cl)[nH]c1=O | 2 | 1 | -38 | -13 | -13 | -22
c1cc2c(cc1C1=NNC(=NC3CC3)SC1)OCCO2 | 6 | -24 | 65* | 2 | 79* | 96*
Oc1ccc(CN2CCc3ccccc3C2)c2cccnc12 | · | -6 | 62* | · | · | ·
Cc1noc(C)c1NC(=O)Nc1ccc2c(c1)C(=O)N([C@@H](C)CO)C[C@H](C)[C@@H](CN(C)Cc1ccccc1)OCCCC[C@@H](C)O2 | 6 | · | 2[16.7 µM] | -11 | -10 | -8
